ChEMBL document CHEMBL3102848, “Carbamazepine derivatives with P2X4 receptor-blocking activity” (Bioorg Med Chem, 2014)

Tests used:
P2X purinoceptor 4 [1] = molecular target: T1, P2X purinoceptor 4 (Rattus norvegicus, UniProt P51577); test: Antagonist activity at rat P2X4 receptor assessed as inhibition of ATP-induced calcium influx preincubated for 30 mins followed by ATP addition by Fluo-4 AM dye-based fluorescence assay
T1 sequence (P51577 whole entry): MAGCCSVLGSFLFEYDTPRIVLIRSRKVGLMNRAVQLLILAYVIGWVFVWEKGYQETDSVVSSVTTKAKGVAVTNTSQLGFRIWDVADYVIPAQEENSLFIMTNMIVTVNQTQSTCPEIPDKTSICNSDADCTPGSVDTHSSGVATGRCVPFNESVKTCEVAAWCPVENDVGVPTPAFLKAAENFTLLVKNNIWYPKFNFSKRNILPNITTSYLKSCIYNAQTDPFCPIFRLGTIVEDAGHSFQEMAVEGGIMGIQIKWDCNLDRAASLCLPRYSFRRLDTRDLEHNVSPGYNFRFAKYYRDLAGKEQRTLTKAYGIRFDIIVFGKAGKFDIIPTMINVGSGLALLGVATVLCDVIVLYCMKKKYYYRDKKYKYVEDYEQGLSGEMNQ

[2] = molecular target: T2, P2X purinoceptor 2 (Homo sapiens) (UniProt Q9UBL9); test: Antagonist activity at human P2X2 receptor expressed in human 1321N1 cells assessed as inhibition of ATP-induced cytosolic calcium influx at 100 uM preincubated for 30 mins followed by ATP addition by Fluo-4 AM dye-based fluorescence assay; format: cell-based
T2 sequence (whole entry): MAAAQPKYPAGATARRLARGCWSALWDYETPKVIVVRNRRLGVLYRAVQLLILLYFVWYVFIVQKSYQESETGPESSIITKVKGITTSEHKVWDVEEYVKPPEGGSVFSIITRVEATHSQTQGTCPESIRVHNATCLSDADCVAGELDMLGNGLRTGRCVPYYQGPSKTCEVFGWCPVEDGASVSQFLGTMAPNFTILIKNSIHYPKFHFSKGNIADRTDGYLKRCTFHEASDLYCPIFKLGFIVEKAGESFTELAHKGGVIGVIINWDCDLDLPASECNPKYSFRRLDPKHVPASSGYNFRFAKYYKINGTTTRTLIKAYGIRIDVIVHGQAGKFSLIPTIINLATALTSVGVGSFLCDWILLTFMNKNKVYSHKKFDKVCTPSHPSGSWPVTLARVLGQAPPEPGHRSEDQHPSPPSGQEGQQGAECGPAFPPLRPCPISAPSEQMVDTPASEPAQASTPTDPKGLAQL

P2X purinoceptor 7 = molecular target: T3, P2X purinoceptor 7 (Homo sapiens, UniProt Q99572); test: Antagonist activity at human P2X7 receptor expressed in human 1321N1 cells assessed as inhibition of ATP-induced cytosolic calcium influx preincubated for 30 mins followed by ATP addition by Fluo-4 AM dye-based fluorescence assay; format: cell-based
T3 sequence (Q99572 whole entry): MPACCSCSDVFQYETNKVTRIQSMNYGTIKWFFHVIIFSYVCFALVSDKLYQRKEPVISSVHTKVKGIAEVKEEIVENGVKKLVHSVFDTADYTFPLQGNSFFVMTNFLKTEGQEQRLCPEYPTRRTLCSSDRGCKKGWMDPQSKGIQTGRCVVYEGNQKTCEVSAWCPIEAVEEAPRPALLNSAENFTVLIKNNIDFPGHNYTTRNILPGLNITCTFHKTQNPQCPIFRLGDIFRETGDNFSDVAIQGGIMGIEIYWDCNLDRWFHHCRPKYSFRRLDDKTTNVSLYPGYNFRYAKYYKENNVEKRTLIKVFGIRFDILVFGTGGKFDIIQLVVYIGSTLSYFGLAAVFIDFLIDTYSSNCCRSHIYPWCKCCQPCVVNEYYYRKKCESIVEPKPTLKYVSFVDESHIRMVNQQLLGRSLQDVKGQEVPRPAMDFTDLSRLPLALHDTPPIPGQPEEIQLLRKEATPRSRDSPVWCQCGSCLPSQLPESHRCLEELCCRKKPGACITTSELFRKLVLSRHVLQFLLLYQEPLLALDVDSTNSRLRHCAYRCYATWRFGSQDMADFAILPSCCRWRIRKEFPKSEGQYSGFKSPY

P2X purinoceptor 3 = molecular target: T4, P2X purinoceptor 3 (Homo sapiens, UniProt P56373); test: Antagonist activity at human P2X3 receptor expressed in human 1321N1 cells assessed as inhibition of ATP-induced cytosolic calcium influx preincubated for 30 mins followed by ATP addition by Fluo-4 AM dye-based fluorescence assay; format: cell-based
T4 sequence (P56373 whole entry): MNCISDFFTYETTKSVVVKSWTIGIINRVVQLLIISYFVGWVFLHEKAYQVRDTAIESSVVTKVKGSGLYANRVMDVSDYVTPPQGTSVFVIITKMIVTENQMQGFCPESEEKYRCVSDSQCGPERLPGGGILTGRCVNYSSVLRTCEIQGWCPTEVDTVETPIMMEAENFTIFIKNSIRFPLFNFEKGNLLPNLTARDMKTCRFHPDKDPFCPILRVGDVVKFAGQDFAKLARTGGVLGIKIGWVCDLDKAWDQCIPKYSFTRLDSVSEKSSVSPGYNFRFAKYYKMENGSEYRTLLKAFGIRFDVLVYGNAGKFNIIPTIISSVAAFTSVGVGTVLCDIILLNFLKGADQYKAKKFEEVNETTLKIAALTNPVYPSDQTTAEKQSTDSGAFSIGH

P2X purinoceptor 4 [3] = molecular target: T5, P2X purinoceptor 4 (Homo sapiens, UniProt Q99571); test: Antagonist activity at human P2X4 receptor expressed in human 1321N1 cells assessed as inhibition of ATP-induced cytosolic calcium influx preincubated for 30 mins followed by ATP addition by Fluo-4 AM dye-based fluorescence assay; format: cell-based
T5 sequence (Q99571 whole entry): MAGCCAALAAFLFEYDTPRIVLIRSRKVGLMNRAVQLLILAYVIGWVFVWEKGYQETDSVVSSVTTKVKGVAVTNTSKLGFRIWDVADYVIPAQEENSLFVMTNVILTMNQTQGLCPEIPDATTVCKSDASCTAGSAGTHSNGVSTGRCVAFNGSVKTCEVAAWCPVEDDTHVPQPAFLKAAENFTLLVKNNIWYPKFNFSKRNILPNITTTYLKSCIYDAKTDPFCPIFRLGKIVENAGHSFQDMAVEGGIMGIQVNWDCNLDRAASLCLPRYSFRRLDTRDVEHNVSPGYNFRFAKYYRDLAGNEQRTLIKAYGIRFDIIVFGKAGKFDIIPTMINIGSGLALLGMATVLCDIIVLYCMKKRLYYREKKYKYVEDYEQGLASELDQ
Procedure, shortened: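 Human P2X4 stably transfected into 1321N1 astrocytoma cells. Inhibition of ATP-induced calcium influx measured as in earlier work. Compounds were first screened at a single high concentration, chosen according to their solubility.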

P2X purinoceptor 2 = molecular target: T6, P2X purinoceptor 2 (Homo sapiens, UniProt Q9UBL9); test: Antagonist activity at human P2X2 receptor expressed in human 1321N1 cells assessed as inhibition of ATP-induced cytosolic calcium influx preincubated for 30 mins followed by ATP addition by Fluo-4 AM dye-based fluorescence assay; format: cell-based
T6 sequence (Q9UBL9 whole entry): T2 sequence (whole entry)

Row | Structure (SMILES) | IC50 (P2X purinoceptor 4 [1]) [µM] | inhibition [2] [%] | IC50 (P2X purinoceptor 7) [µM] | IC50 (P2X purinoceptor 3) [µM] | IC50 (P2X purinoceptor 4 [3]) [µM] | IC50 (P2X purinoceptor 2) [µM]
1 | O=C(N1CCCC1)N1c2ccccc2C=Cc2ccccc21 | 69.3 | 6 | > 100 | 29.8 | 34.1 | > 100
2 | O=C(N1CCCCC1)N1c2ccccc2C=Cc2ccccc21 | 95.8 | 4 | > 100 | 7.98 | 13.7 | > 100
3 | CC(C)N(C(=O)N1c2ccccc2C=Cc2ccccc21)C(C)C | 54.6 | 8 | 95.2 | 7.18 | 3.44 | > 100
4 | O=C(NC1CCCCC1)N1c2ccccc2C=Cc2ccccc21 | 109 | 11 | 40.8 | 28 | 33.8 | > 100

Now those with a lower IC50 (P2X purinoceptor 4 [1]), led by results:

Row | IC50 (P2X purinoceptor 4 [1]) [µM] | inhibition [2] [%] | IC50 (P2X purinoceptor 7) [µM] | IC50 (P2X purinoceptor 3) [µM] | IC50 (P2X purinoceptor 4 [3]) [µM] | IC50 (P2X purinoceptor 2) [µM] | Structure (SMILES)
5 | 43 | 1 | 69.8 | 14.2 | 11.4 | > 100 | CCN(CC)C(=O)N1c2ccccc2C=Cc2ccccc21
6 | 35.9 | -2 | > 100 | 15.2 | 7.78 | > 100 | CCCN(CCC)C(=O)N1c2ccccc2C=Cc2ccccc21
